From the array DNA melting data of Ke et al. (doi:10.1101/2024.01.08.574731) come the findings set out here.

A short description of series [1]: melting temperature; fluorescence melt of hairpins on a sequencing array, two-state fit, raised by 9.35 °C to match UV melts. The following applies: sodium 0.088 M. In short, it runs like this:
(§1)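 Cy3 signals were normalised both to pre-quench Cy3 and to control constructs. They came from library hairpins carrying annealed Cy3 and quencher oligos on a sequenced MiSeq flow cell, imaged in 50 mM Na-HEPES pH 8.0, 25 mM NaCl, in 2.5 °C steps up to 60 °C. Bootstrapped two-state fits gave melting temperature and folding enthalpy, and four replicates were combined by inverse variance. Fitted temperatures were then raised by 9.35 °C to match UV melts.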

Series [2] can be described thus: folding enthalpy; higher = less favourable; fluorescence melt of hairpins on a sequencing array, two-state fit. The following applies: sodium 0.088 M. In short, it runs like this:
as §1

Turning to GGACACTCGAAAGAGTCC (((..(((....)))))), in series [1], the Tm worked out at 39 °C. The folding enthalpy in series [2] is -66.4 kJ/mol.
As to GGACAGCGAAAGCTATCC (((.(((....))).))), the Tm in series [1] came to 45 °C. For the same sequence, the folding enthalpy in series [2] is -104 kJ/mol.
With GGACAGCGAAAGCTTCC (((.(((....)))))), the Tm in series [1] was 43.5 °C. The folding enthalpy in series [2] was -87.5 kJ/mol.
The corresponding values for GGACAGGGAAACCTGTCC (((((((....))))))) are 68.3 °C and -157 kJ/mol.
Turning to GGACAGTCGAAAGACTCC (((..(((....)))))), the Tm in series [1] amounted to 31 °C. The folding enthalpy in series [2] is -53.6 kJ/mol.
For GGACATCCGAAAGGATCC (((..(((....)))))), in that order: 29.3 °C and -52.5 kJ/mol.
For GGACATCGAAAGATCTCC (((.(((....))).))), in that order: 32.6 °C and -91.3 kJ/mol.
For GGACATCGAAAGATTCC (((.(((....)))))), in that order: 38.6 °C and -110 kJ/mol.
For the sequence GGACATCGAAAGATTTCC (((.(((....))).))), in series [1], the Tm was found to be 39.6 °C. The folding enthalpy in series [2] was -134 kJ/mol.
On to GGACATGGAAACATATCC (((.(((....))).))), for which, in series [1], the Tm is 30.5 °C. Moreover, the folding enthalpy in series [2] was -90.5 kJ/mol.
The corresponding values for GGACATGGAAACGTGTTC (.(((.(....).))).) are 35 °C and -99.5 kJ/mol.
Take GGACCACGAAAGTGATCC (((.(((....))).))): in series [1], the Tm came out at 51.5 °C. Further, the folding enthalpy in series [2] was -122 kJ/mol.
Turning to GGACCAGAAATGGTCC ((((((....)))))), the Tm in series [1] is 63.7 °C. Besides, the folding enthalpy in series [2] is -183 kJ/mol.
The corresponding values for GGACCCCGAAAGGGTCC (((.(((....)))))) are 68 °C and -126 kJ/mol.
For GGACCCGAAAGGGAGTCC ((((((....)))..))), the Tm in series [1] came out at 49.9 °C. For the same sequence, the folding enthalpy in series [2] was -87.3 kJ/mol.
In the case of GGACCCGAAAGGGATTCC ((((((....)))..))), in series [1], the Tm stood at 37.5 °C. Besides, the folding enthalpy in series [2] was -51 kJ/mol.
For GGACCCGAAAGGGCCTCC ((((((....)))..))), in that order: 57.5 °C and -61.7 kJ/mol.
Regarding GGACCCGAAAGGGTCTCC ((((((....)))..))), the Tm in series [1] worked out at 58.9 °C. For the same sequence, the folding enthalpy in series [2] is -30 kJ/mol.
The corresponding values for GGACCCGGAAACGGGCCC ((.((((....)))).)) are 59.6 °C and -80.2 kJ/mol.
The corresponding values for GGACCCGGAAACGGGTTC (.(((((....))))).) are 59.4 °C and -107 kJ/mol.
For GGACCTCGAAAGAGATCC (((.(((....))).))), in that order: 46.7 °C and -128 kJ/mol.
As to GGACCTCGAAAGAGCTCC (((.(((....))).))), the Tm in series [1] came out at 37 °C. In series [2], the folding enthalpy is -107 kJ/mol.
For GGACGCCCGAAAGGGTCC (((..(((....)))))), in that order: 43.2 °C and -67.8 kJ/mol.
For GGACGCCGAAAGGCATCC (((.(((....))).))), the Tm in series [1] worked out at 52.6 °C. In addition, the folding enthalpy in series [2] was -94.6 kJ/mol.
For GGACGCGAAAGCGATCC ((((((....))).))), in that order: 57.4 °C and -70 kJ/mol.
The corresponding values for GGACGCGAAAGCGTATCC ((((((....)))..))) are 37.4 °C and -40 kJ/mol.
Turning to GGACGCGAAAGCGTCTCC ((((((....)))..))), the Tm in series [1] was 62.5 °C. Also, the folding enthalpy in series [2] was -26.6 kJ/mol.
As to GGACGCGAAAGCGTTCC ((((((....))).))), the Tm in series [1] stood at 61.8 °C. Moreover, the folding enthalpy in series [2] was -59 kJ/mol.
For GGACGCGGAAACGCGTTC (.(((((....))))).), in that order: 62.2 °C and -69.5 kJ/mol.
GGACGGCGAAAGCCTTCC (((.(((....))).))): the Tm in series [1] stood at 52.5 °C. Besides, in series [2], the folding enthalpy is -94.8 kJ/mol.
As to GGACGGGGAAACCCACCC ((..(((....)))..)), the Tm in series [1] amounted to 26.1 °C. Also, in series [2], the folding enthalpy was -43.6 kJ/mol.
For GGACGTGGAAACACACCC ((..(((....)))..)), in that order: 25 °C and -33.1 kJ/mol.
For the sequence GGACGTGGAAACACGTTC (.(((((....))))).), in series [1], the Tm worked out at 53.7 °C. In series [2], the folding enthalpy is -96.1 kJ/mol.
For GGACTACGAAAGTAATCC (((.(((....))).))), in that order: 38.7 °C and -140 kJ/mol.
For GGACTACGAAAGTATCC (((.(((....)))))), in that order: 36.8 °C and -90 kJ/mol.
The corresponding values for GGACTAGCGAAAGCTTCC (((..(((....)))))) are 27.5 °C and -44.8 kJ/mol.
As to GGACTCGAAAGAGATCC ((((((....))).))), in series [1], the Tm is 44.7 °C. The folding enthalpy in series [2] was -92.4 kJ/mol.
The corresponding values for GGACTCGAAAGAGGTTCC ((((((....)))..))) are 33.8 °C and -73.6 kJ/mol.
As to GGACTCGAAAGAGTCTCC ((((((....)))..))), the Tm in series [1] turned out to be 53.3 °C. In addition, the folding enthalpy in series [2] is -43.7 kJ/mol.
With GGACTGGGAAACCAGTCC (((((((....))))))), in series [1], the Tm was determined as 68.5 °C. In addition, the folding enthalpy in series [2] is -148 kJ/mol.
The corresponding values for GGACTGGGAAACTAGTCC (((((.(....).))))) are 50.2 °C and -134 kJ/mol.
The corresponding values for GGAGAAACGAAAGTTTCC (((..(((....)))))) are 37.7 °C and -59.2 kJ/mol.
The corresponding values for GGAGAAGGAAACCTCTCC (((((.(....).))))) are 37.7 °C and -120 kJ/mol.
As to GGAGACCGAAAGGTTTCC (((.(((....))).))), the Tm in series [1] is 55.5 °C. In series [2], the folding enthalpy is -173 kJ/mol.
The corresponding values for GGAGACGAAAGTCCCTCC ((((((....)))..))) are 49.8 °C and -68 kJ/mol.
For GGAGACGAAAGTCTTCC ((((((....))).))), in that order: 50.9 °C and -75.5 kJ/mol.
In the case of GGAGACTCGAAAGAGTCC (((..(((....)))))), the Tm in series [1] came out at 45.4 °C. Further, the folding enthalpy in series [2] is -42 kJ/mol.
The corresponding values for GGAGAGCCGAAAGGCTCC (((..(((....)))))) are 43.3 °C and -29 kJ/mol.
For GGAGAGCGAAAGCTGTCC (((.(((....))).))), in that order: 58.2 °C and -137 kJ/mol.
GGAGAGGCGAAAGCCTCC (((..(((....)))))): in series [1], the Tm was 49.5 °C. Also, the folding enthalpy in series [2] was -31 kJ/mol.
Regarding GGAGAGGGAAACCTTTCC (((.(((....))).))), the Tm in series [1] is 38.2 °C. Also, in series [2], the folding enthalpy was -114 kJ/mol.
GGAGAGTCGAAAGACTCC (((..(((....)))))): the Tm in series [1] was determined as 46.6 °C. For the same sequence, in series [2], the folding enthalpy is -45.6 kJ/mol.
For GGAGATGCGAAAGCATCC (((..(((....)))))), in that order: 46.6 °C and -36.7 kJ/mol.
For GGAGATGGAAACACCTCC ((((.((....)).)))), in that order: 39.7 °C and -124 kJ/mol.
For GGAGATGGAAACATCCCC ((.((((....)))).)), in that order: 41.3 °C and -111 kJ/mol.
